pEC50: −log10 of the molar value. Values after ≈ are worked out from the molar mass of the structure shown. Active and inactive are the calls of the source. No cut-off for these calls is given here.
Key:
BT-474 = test: Cytotoxicity against human BT-474 cells; format: functional
Summary of the method: (§1)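 BT-474 breast cancer cells and nontumorigenic HMECs treated 48 h with concentrations up to 30 μM. CC50 derived from concentration–response viability plots. Values >30 μM assigned when viability fell by less than 50% of vehicle at 30 μM. Mean ± SEM, n ≥ 3.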

[1] = Metabolic stability in human liver microsomes assessed as parent compound remaining preincubated for 15 mins followed by NADPH addition and measured after 1 hr by LC-MS/MS analysis; format: ADME, Microsome; settings: time 75 min, read-out: Stability
Summary of the method: (§2)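 Microsomal stability assessed in mouse, human, rat or dog liver microsomes with NADPH cofactor. Half-life and percent parent remaining at 60 and 120 min reported. Mean of at least two independent experiments, each in two technical replicates.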

[2] = Metabolic stability in human liver microsomes assessed as parent compound remaining preincubated for 15 mins followed by UDPGA addition and measured after 2 hrs by LC-MS/MS analysis; format: ADME, Microsome; settings: time 135 min, read-out: Stability
Summary of the method: (§3)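 Mouse and human liver microsomes incubated with UDPGA cofactor. Half-life and percent parent remaining at 120 min reported. Mean of at least two independent experiments, each in two technical replicates.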

[3] = Metabolic stability in mouse liver microsomes assessed as half-life preincubated for 15 mins followed by UDPGA addition and measured after 2 hrs by LC-MS/MS analysis
[4] = Metabolic stability in human liver microsomes assessed as parent compound remaining preincubated for 15 mins followed by NADPH addition and measured after 2 hrs by LC-MS/MS analysis; format: ADME, Microsome; settings: time 135 min, read-out: Stability; summary of the method: as §2
[5] = Metabolic stability in dog liver microsomes assessed as parent compound remaining preincubated for 15 mins followed by NADPH addition and measured after 1 to 2 hrs by LC-MS/MS analysis; format: ADME, Canis lupus familiaris, Microsome; settings: time 75-135 min; summary of the method: as §2
[6] = Metabolic stability in rat liver microsomes assessed as half life preincubated for 15 mins followed by NADPH addition and measured after 1 to 2 hrs by LC-MS/MS analysis; format: ADME, Microsome; settings: time 75-135 min; summary of the method: as §2
[7] = Metabolic stability in mouse liver microsomes assessed as half life preincubated for 15 mins followed by UDPGA addition and measured after 2 hrs by LC-MS/MS analysis; format: ADME, Microsome; settings: time 135 min; summary of the method: as §3
[8] = Metabolic stability in mouse liver microsomes assessed as half life preincubated for 15 mins followed by NADPH addition and measured after 1 to 2 hrs by LC-MS/MS analysis; format: ADME, Microsome; settings: liver microsomes, time 75-135 min; summary of the method: as §2
[9] = Metabolic stability in dog liver microsomes assessed as half life preincubated for 15 mins followed by NADPH addition and measured after 1 to 2 hrs by LC-MS/MS analysis; format: ADME, Canis lupus familiaris, Microsome; settings: time 75-135 min; summary of the method: as §2
[10] = Metabolic stability in mouse liver microsomes assessed as parent compound remaining preincubated for 15 mins followed by NADPH addition and measured after 2 hrs by LC-MS/MS analysis; format: ADME, Microsome; settings: time 135 min, read-out: Stability; summary of the method: as §2
[11] = Aqueous kinetic solubility of the compound in PBS at pH 7.4 at 250 uM incubated for 24 hrs by UPLC/MS analysis; format: physicochemical; settings: read-out: Kinetic_solubility
Summary of the method: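 Kinetic solubility measured in phosphate-buffered saline, pH 7.4. Mean of at least two independent experiments, each run in two technical replicates.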

HMEC = test: (§4) Cytotoxicity against HMECs; format: toxicity, cell-based; settings: human, hmec; summary of the method: as §1
[12] = Metabolic stability in rat liver microsomes assessed as parent compound remaining preincubated for 15 mins followed by NADPH addition and measured after 1 to 2 hrs by LC-MS/MS analysis; format: ADME, Microsome; settings: time 75-135 min; summary of the method: as §2
[13] = Metabolic stability in mouse liver microsomes assessed as parent compound remaining preincubated for 15 mins followed by NADPH addition and measured after 1 hr by LC-MS/MS analysis; format: ADME, Microsome; settings: time 75 min, read-out: Stability; summary of the method: as §2
[14] = Metabolic stability in human liver microsomes assessed as half life preincubated for 15 mins followed by NADPH addition and measured after 1 to 2 hrs by LC-MS/MS analysis; format: ADME, Microsome; settings: liver microsomes, time 75-135 min; summary of the method: as §2
[15] = Cytotoxicity against human OMM-1 cells; format: functional
Summary of the method: (§5)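 Human cancer lines (A375, MDA-MB-231, OMM-1, UPMM-2, CAPAN-2, HepG2, HT-29, HCT116) treated up to 30 μM. CC50 derived from concentration–response viability plots. Mean ± SEM, n ≥ 6. Two-tailed unpaired t test used between compounds.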

A375 (human) [16] = test: Inhibition of autophagy in human A375 cells expressing EGFP-LC3B assessed as increase in LC3-II protein level at 2.5 uM after 24 hrs by immunoblotting analysis
HCT-116 = test: Cytotoxicity against human HCT-116 cells; format: functional; summary of the method: as §5
Capan-2 = test: Cytotoxicity against human Capan-2 cells; format: functional; summary of the method: as §5
MDA-MB-231 = test: Cytotoxicity against human MDA-MB-231 cells; format: functional; summary of the method: as §5
[17] = Cytotoxicity against human UPMM-2 cells; format: functional; summary of the method: as §5
[18] = as §4; format: toxicity, cell-based, HMEC; settings: human, HMEC cells; summary of the method: as §1
HT-29 = test: Cytotoxicity against human HT-29 cells; format: functional; summary of the method: as §5
A375 (human) [19] = test: Inhibition of autophagy in human A375 cells expressing EGFP-LC3B assessed as accumulation of autophagosome after 24 hrs by Hoechst 33342 staining based fluorescent microscopy analysis; settings: dose 1.25-5 µM
[20] = Inhibition of REV-ERBbeta (unknown origin) transcription expressed in HEK293 cells incubated for 24 hrs by gaussia luciferase based assay; format: cell-based; settings: Homo sapiens, HEK293, 24 h
Summary of the method: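 HEK-293 cells cotransfected with REV-ERBβ and a luciferase reporter driven by two repeats of a REV-ERB response element (RevRE) consensus, then treated across a concentration range. Luciferase activity is expressed as fold of DMSO vehicle, mean ± SEM, n = 6, and EC50 is taken from the concentration-response curve. A parallel reporter carrying a mutated RevRE served as a specificity control.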

HepG2 = test: Cytotoxicity against human HepG2 cells; format: functional; summary of the method: as §5
A-375 = test: Cytotoxicity against human A-375 cells; format: functional; summary of the method: as §5

| SMILES | CC50 (BT-474) [µM] | remaining at 1 h [1] [%] | remaining at 2 h [2] [%] | t1/2 at 2 h [3] [h] | remaining at 2 h [4] [%] | half-life [7] [h] | remaining at 2 h [10] [%] | solubility kinetic at 24 h, 250 µM [11] [µM] | remaining at 1 h [13] [%] | half-life [14] [h] | other results |
| --- | --- | --- | --- | --- | --- | --- | --- | --- | --- | --- | --- |
| Fc1ccc(C2(NCc3cc(CC4CCNCC4)ccc3F)CCCC2)cc1 | 2.29 | 75 | 95 | > 2 | 54 | > 2 | 74 | 245 (≈ 94.2 µg/mL) | 82 | > 2 | Stability [5]: 83%; half-life ([6]; liver microsomes): > 1 h; half-life [8]: > 2 h; half-life ([9]; liver microsomes): > 1 h; CC50 (HMEC): 17.2 µM; Stability [12]: 75% |
| CN1CCC(Cc2cccc(CNC3(c4ccc(F)cc4)CCCC3)c2)CC1 | 5.93 | 79 | > 95 | > 2 | 50 | > 2 | 39 | 235 (≈ 89.4 µg/mL) | 66 | > 2 | CC50 [15]: 2.28 µM; inhibition (A375 (human) [16]): Active; CC50 (HCT-116): 13.5 µM; t1/2 ([6]; microsomes): 0.733 h; CC50 (Capan-2): > 30 µM; CC50 (MDA-MB-231): 7.42 µM; t1/2 ([9]; microsomes): 0.933 h; CC50 [17]: 1.91 µM; CC50 [18]: > 30 µM; CC50 (HT-29): 18.9 µM; inhibition (A375 (human) [19]): Dose-Dependent Effect; pEC50 [20]: 5.42; CC50 (HepG2): 2.8 µM; CC50 (A-375): 5.67 µM |
